Active and inactive are the calls of the source. The calls are words filed in the database; no cut-off is given here.

For assay [1], the target named is T1, Sodium/glucose cotransporter 2 (Mus musculus, UniProt Q923I7).
T1 sequence (Q923I7 whole entry): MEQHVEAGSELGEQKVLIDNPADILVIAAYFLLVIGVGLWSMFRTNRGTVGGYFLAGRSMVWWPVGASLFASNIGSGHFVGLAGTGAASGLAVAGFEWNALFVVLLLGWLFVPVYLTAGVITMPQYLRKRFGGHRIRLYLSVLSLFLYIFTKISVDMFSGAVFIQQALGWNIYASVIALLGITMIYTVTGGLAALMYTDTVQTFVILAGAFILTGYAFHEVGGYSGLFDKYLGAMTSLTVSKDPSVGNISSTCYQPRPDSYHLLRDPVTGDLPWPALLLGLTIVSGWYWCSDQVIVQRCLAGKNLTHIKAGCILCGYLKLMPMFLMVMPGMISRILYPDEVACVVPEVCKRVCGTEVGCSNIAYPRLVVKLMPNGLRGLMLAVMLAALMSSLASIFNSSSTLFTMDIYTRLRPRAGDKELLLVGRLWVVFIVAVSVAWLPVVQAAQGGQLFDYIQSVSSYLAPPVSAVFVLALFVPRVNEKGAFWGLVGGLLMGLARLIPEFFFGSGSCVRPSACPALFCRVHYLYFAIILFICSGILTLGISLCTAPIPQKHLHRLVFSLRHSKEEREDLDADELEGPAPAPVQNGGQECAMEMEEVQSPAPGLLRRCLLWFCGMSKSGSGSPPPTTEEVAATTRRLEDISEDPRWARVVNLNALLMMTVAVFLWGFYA
The assay is described as follows: Inhibition of mouse SGLT2-mediated [14C]alpha-methylglucopyranoside uptake by cell based assay.

Assay [2] deals with T2, Sodium/glucose cotransporter 2 (Homo sapiens, UniProt P31639).
T2 sequence (P31639 whole entry): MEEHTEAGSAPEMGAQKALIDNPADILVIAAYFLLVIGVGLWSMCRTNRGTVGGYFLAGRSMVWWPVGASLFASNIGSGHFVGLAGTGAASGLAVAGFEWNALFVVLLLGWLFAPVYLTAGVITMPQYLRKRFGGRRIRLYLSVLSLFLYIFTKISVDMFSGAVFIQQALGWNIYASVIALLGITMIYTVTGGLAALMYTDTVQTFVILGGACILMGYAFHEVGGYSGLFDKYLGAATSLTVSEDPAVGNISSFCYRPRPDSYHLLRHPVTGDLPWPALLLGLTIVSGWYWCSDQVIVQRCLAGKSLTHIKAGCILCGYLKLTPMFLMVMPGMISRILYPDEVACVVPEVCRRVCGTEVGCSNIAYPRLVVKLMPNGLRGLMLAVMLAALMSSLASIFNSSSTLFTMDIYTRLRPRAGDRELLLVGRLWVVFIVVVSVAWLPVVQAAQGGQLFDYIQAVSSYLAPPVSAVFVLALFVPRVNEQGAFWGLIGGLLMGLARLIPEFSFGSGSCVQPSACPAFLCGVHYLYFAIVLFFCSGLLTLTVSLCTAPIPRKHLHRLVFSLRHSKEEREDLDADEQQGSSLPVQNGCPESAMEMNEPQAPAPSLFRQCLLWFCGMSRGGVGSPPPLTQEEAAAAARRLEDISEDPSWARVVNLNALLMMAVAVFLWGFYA
Put plainly: Inhibition of human SGLT2 expressed in HEK293 cells assessed as inhibition of [14C]alpha-methylglucopyranoside uptake. Type of assay: cell-based. A digest of the protocol: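 Cells stably expressing human SGLT2 were used to measure sodium-coupled uptake of [14C]α-methylglucopyranoside, a metabolically stable SGLT-specific glucose analogue. Uptake was measured across increasing compound concentrations, and IC50 was derived from the inhibition of uptake.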

The subject of assay [3] is Mus musculus. Put plainly: Induction of glucosuria in high fat diet induced obese albino C57 mouse at 10 to 100 mg/kg, po administered as single administration measured after 17 hrs by glucose excretion assay. The format is functional, organism-based. A digest of the protocol:
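Adult C57 diet-induced obese mice were given one oral gavage dose spanning 10 to 100 mg/kg. Urinary glucose excretion was measured over the first 17 h after dosing, n = 6 per group, with a vehicle-treated group included.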

The test system of assay [4] is Mus musculus. Put plainly: Induction of glucosuria in high fat diet induced obese albino C57 mouse at 77 mg/kg administered daily through diet for 4 consecutive days by glucose excretion assay. The format is functional, organism-based. The arrangement: dose 77 mg/kg. The essentials: (§1)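 DIO mice received the compound as a dietary admixture for 4 consecutive days. Average daily intakes were 8, 26, 77 and 259 mg/kg. Urinary glucose excretion was measured each day, n = 6.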

Assay [5] deals with Mus musculus. Put plainly: Induction of glucosuria in high fat diet induced obese albino C57 mouse at 30 mg/kg, po administered as single administration measured after 24 hrs by glucose excretion assay. The format is functional, organism-based. The arrangement: dose 30 mg/kg. The essentials:
(§2)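 DIO mice received one dose, either by oral gavage or as a dietary admixture. Urinary glucose excretion was then followed past 24 h, n = 6.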

For assay [6], the system named is Mus musculus. Put plainly: Induction of glucosuria in high fat diet induced obese albino C57 mouse at 75 mg/kg administered through diet measured after 24 hrs by glucose excretion assay. The format is functional, organism-based. On the set-up: dose 75 mg/kg. The essentials: as §2
Assay [7] concerns Mus musculus. The assay is described as follows: Induction of glucosuria in high fat diet induced obese albino C57 mouse at 259 mg/kg administered daily through diet for 4 consecutive days by glucose excretion assay. The format is functional, organism-based. The arrangement: dose 259 mg/kg. A digest of the protocol: as §1
Assay [8] deals with Mus musculus. Put plainly: Induction of glucosuria in high fat diet induced obese albino C57 mouse at 75 mg/kg, po administered as single administration measured after 24 hrs by glucose excretion assay. The format is functional, organism-based. The arrangement: dose 75 mg/kg. A digest of the protocol:
as §2

The test system of assay [9] is Mus musculus. Put plainly: Induction of glucosuria in high fat diet induced obese albino C57 mouse at 26 mg/kg administered daily through diet for 4 consecutive days by glucose excretion assay. Type of assay: functional, organism-based. On the set-up: dose 26 mg/kg. The essentials:
as §1

Regarding `CCOc1ccc(Cc2cc([C@H]3OC(OC)[C@H](O)[C@@H](O)[C@@H]3O)ccc2Cl)cc1` (stereo partly drawn), the IC50 is 9200 nM in [1] and > 30000 nM in assay [2].

For the molecule `COC1O[C@@H](c2ccc(Cl)c(Cc3ccc(Oc4nccs4)cc3)c2)[C@H](O)[C@@H](O)[C@@H]1O` (mixture of isomers), the results for the concentration for half-maximal inhibition (IC50) in assay [1] and in [2] were 60 nM and 150 nM, respectively.

Consider `CCOc1ccc(Cc2cc([C@@H]3OC(OCC)[C@@H](O)[C@H](O)[C@H]3O)ccc2Cl)cc1` (mixture of isomers), for which the IC50 in [1] was found to be 19 nM; in assay [2], 58 nM.

With `COC1O[C@@H](c2ccc(Cl)c(Cc3ccc(O[C@H]4CCN(C)C4)cc3)c2)[C@H](O)[C@@H](O)[C@@H]1O` (mixture of isomers), the IC50 stood at 92 nM in assay [1] and 170 nM in [2].

Regarding `CCOc1ccc(Cc2cc([C@@H]3OC(OC)[C@H](F)[C@H](O)[C@H]3O)ccc2Cl)cc1` (mixture of isomers), the figures for the IC50 in assay [1] and in assay [2] were 220 nM and 600 nM, respectively.

Turning to `CCOc1ccc(Cc2cc([C@@H]3OC(O)[C@@H](O)[C@H](O)[C@H]3O)ccc2Cl)cc1` (mixture of isomers), the IC50 in [1] was found to be 100 nM; in assay [2], 280 nM.

As for `CCOc1ccc(Oc2cc([C@@H]3OC(OC)[C@@H](O)[C@H](O)[C@H]3O)ccc2Cl)cc1` (mixture of isomers), the half-maximal inhibitory concentration (IC50) is 1900 nM in assay [1] and 2400 nM in [2].

On to `COC1O[C@@H](c2ccc(Cl)c(Cc3ccc(OCCO)cc3)c2)[C@H](O)[C@@H](O)[C@@H]1O` (mixture of isomers), for which the IC50 in assay [1] is 9.5 nM; in [2] it was 36 nM.

As to `CCOc1ccc(-c2cccc([C@@H]3OC(OC)[C@@H](O)[C@H](O)[C@H]3O)c2)cc1` (mixture of isomers), the 50% inhibitory concentration (IC50) worked out at 1900 nM in assay [1] and 4600 nM in assay [2].

Consider `CCOc1ccc(Cc2cc([C@@H]3OC(OCc4ccccc4)[C@@H](O)[C@H](O)[C@H]3O)ccc2Cl)cc1` (mixture of isomers), for which the figures for the IC50 in [1] and in assay [2] were 330 nM and 620 nM, respectively.

Consider `COCCOc1ccc(Cc2cc([C@@H]3OC(OC)[C@@H](O)[C@H](O)[C@H]3O)ccc2Cl)cc1` (mixture of isomers), for which the half-maximal inhibitory concentration (IC50) in assay [1] was 16 nM; in assay [2], 45 nM.

For the molecule `CCOc1ccc(Cc2cc([C@@H]3OC(OCCN(C)C)[C@@H](O)[C@H](O)[C@H]3O)ccc2Cl)cc1` (mixture of isomers), the half-maximal inhibitory concentration (IC50) in assay [1] stood at 2200 nM; in assay [2] it was 3600 nM.

Turning to `COC1O[C@@H](c2ccc(Cl)c(Cc3ccc(O)cc3)c2)[C@H](O)[C@@H](O)[C@@H]1O` (mixture of isomers), the IC50 in assay [1] came to 8 nM; in [2], 32 nM.

Regarding `CCOc1ccc(Cc2cccc([C@@H]3OC(OC)[C@@H](O)[C@H](O)[C@H]3O)c2)cc1` (mixture of isomers), the IC50 in [1] was 220 nM; in assay [2], 1100 nM.

On to `COC1O[C@@H](c2ccc(Cl)c(Cc3ccc(OC(=S)N(C)C)cc3)c2)[C@H](O)[C@@H](O)[C@@H]1O` (mixture of isomers), for which the half-inhibitory concentration (IC50) amounted to 330 nM in assay [1] and 740 nM in assay [2].

`CCOc1ccc(Cc2cc([C@@H]3OC(OCCO)[C@@H](O)[C@H](O)[C@H]3O)ccc2Cl)cc1` (mixture of isomers): the concentration for half-maximal inhibition (IC50) in [1] is 23 nM; in assay [2], 36 nM.

For the molecule `CCOc1ccc(Cc2cc([C@@H]3OC(OC)C[C@H](O)[C@H]3O)ccc2Cl)cc1` (mixture of isomers), the 50% inhibitory concentration (IC50) in [1] is 14000 nM; in assay [2], > 30000 nM.

For `COc1ccc(Sc2cc([C@@H]3OC(OC)[C@@H](O)[C@H](O)[C@H]3O)ccc2Cl)cc1` (mixture of isomers), the figures for the concentration for half-maximal inhibition (IC50) in assay [1] and in assay [2] were 100 nM and 180 nM, respectively.

Turning to `CCOc1ccc(Cc2cc([C@]3(C)OC(OC)[C@@H](O)[C@H](O)[C@H]3O)ccc2Cl)cc1` (mixture of isomers), the IC50 in [1] turned out to be 220 nM; in [2], 590 nM.

`CCOc1ccc(Cc2cc([C@@H]3OC(OC)[C@@H](O)[C@H](O)[C@H]3O)ccc2C)cc1` (mixture of isomers): the results for the IC50 in assay [1] and in assay [2] were 23 nM and 55 nM, respectively.

Take `CCOc1ccc(Cc2cc([C@@H]3OC(OC(C)C)[C@@H](O)[C@H](O)[C@H]3O)ccc2Cl)cc1` (mixture of isomers): the values for the IC50 in assay [1] and in assay [2] were 190 nM and 420 nM, respectively.

As to `CCOc1ccc(Cc2cc([C@@H]3OC(OC)[C@@H](O)[C@H](O)[C@H]3O)ccc2Cl)cc1` (mixture of isomers; 7a), the Activity result in the assay on Mus musculus [3] is “Dose-dependent effect”.

Consider `CCOc1ccc(Cc2cc([C@@H]3OC(OC)[C@@H](O)[C@H](O)[C@H]3O)ccc2Cl)cc1` (mixture of isomers; 7b), for which the IC50 in assay [1] was 280 nM; in assay [2], 4800 nM.

As for `CCOc1ccc(Cc2cc([C@@H]3OC(OC)[C@@H](O)[C@H](O)[C@H]3O)ccc2Cl)cc1` (mixture of isomers; 7c), the outcome in the assay with Mus musculus [4], with Mus musculus [5], with Mus musculus [6], with Mus musculus [7], with Mus musculus [8] and in the assay on Mus musculus [9] was Active. In addition, the Activity result with Mus musculus [3] is “Dose-dependent effect”.

Regarding `CCOc1ccc(C(=O)c2cc([C@@H]3OC(OC)[C@@H](O)[C@H](O)[C@H]3O)ccc2Cl)cc1` (single isomer, unassigned), the figures for the IC50 in assay [1] and in assay [2] were 57 nM and 100 nM, respectively.

With `CCOc1ccc(Cc2cc([C@@H]3OC(OC)[C@@H](O)[C@H](O)[C@H]3O)ccc2Cl)cc1` (stereo in doubt; 6a), the IC50 in [1] is 7.1 nM; in [2], 25 nM.

For the molecule `CCOc1ccc(Cc2cc([C@@H]3OC(OC(C)C)[C@@H](O)[C@H](O)[C@H]3O)ccc2Cl)cc1` (stereo in doubt; 9b), the IC50 in assay [1] came out at 15 nM; in assay [2] it was 33 nM.

For the origin of these results see ChEMBL document CHEMBL1156071, “Novel L-xylose derivatives as selective sodium-dependent glucose cotransporter 2 (SGLT2) inhibitors for the treatment of type 2 diabetes” (J Med Chem, 2009).
